Source: ChEMBL document CHEMBL3808312, “Bioactive Constituents of Glycyrrhiza uralensis (Licorice): Discovery of the Effective Components of a Traditional Herbal Medicine” (J Nat Prod, 2016)
Activity calls are given as the source filed them. No cut-off for these calls is given here. Peptide text beside a SMILES is read from it. * marks the point of attachment. Cbz = O=C(OCc1ccccc1)*

Assays:
[1] = biological target: T1, Nuclear factor erythroid 2-related factor 2 (Homo sapiens) (UniProt Q16236); assay: Activation of NRF2 transcription in human HepG2C8 cells at 10 uM after 6 hrs by luciferase reporter gene assay relative to control; type: cell-based
T1 sequence (whole entry): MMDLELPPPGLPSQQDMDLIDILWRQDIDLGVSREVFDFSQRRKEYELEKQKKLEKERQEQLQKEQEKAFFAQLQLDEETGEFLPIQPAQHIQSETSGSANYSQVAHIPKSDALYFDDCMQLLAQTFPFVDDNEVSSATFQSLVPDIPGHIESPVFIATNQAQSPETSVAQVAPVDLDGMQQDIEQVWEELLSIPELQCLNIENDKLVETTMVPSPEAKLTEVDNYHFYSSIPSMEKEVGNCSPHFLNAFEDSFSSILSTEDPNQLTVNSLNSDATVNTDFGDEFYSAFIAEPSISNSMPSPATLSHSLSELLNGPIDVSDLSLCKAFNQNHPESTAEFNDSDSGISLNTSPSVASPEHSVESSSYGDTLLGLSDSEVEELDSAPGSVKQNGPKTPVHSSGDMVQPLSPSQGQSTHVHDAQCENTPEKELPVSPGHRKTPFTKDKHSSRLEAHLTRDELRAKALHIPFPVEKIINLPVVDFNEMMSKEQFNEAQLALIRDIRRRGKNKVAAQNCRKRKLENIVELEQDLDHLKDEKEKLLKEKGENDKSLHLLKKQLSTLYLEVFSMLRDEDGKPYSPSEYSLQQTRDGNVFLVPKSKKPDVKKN
Method in brief: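 Luciferase reporter in HepG2C8 cells, which are HepG2 stably transfected with an Nrf2 luciferase reporter and grown in MEM. Screened at 10 μM, with dose-response over 2.5−40 μM. Activity expressed as fold of control. tBHQ positive control.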

SW480 [2] = assay: Inhibition of NFkappaB transcription in human SW480 cells at 10 uM by luciferase reporter gene assay; type: cell-based
Method in brief: (§1)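 SW480 cells (RPMI1640) stably transfected with an NF-κB luciferase reporter. […] MG132 positive control.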

SW480 [3] = assay: (§2) Inhibition of NFkappaB transcription in human SW480 cells at by luciferase reporter gene assay; type: cell-based; method in brief: as §1
[4] = as §2; type: cell-based; method in brief: as §1
A549 = assay: Cytotoxicity against human A549 cells assessed as reduction in cell viability after 24 hrs by MTS assay; type: functional, cell-based; settings: A549, 24 h
Method in brief: (§3)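 Cells seeded at 5 × 10^3/well and cultured overnight, then exposed to compounds for 24 h. Viability read by MTS. Media: SW480 in RPMI1640, A549 in DMEM, MCF7 in MEM. […] Irinotecan positive control.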

SW480 [5] = assay: Cytotoxicity against human SW480 cells assessed as reduction in cell viability after 24 hrs by MTS assay; type: functional, cell-based; settings: SW480, 24 h; method in brief: as §3
[6] = biological target: T2, Tyrosine-protein phosphatase non-receptor type 1 (Homo sapiens) (UniProt P18031); assay: Inhibition of recombinant human PTP1B assessed as hydrolysis of p-nitrophenyl phosphate at 25 uM after 30 mins relative to control
T2 sequence (whole entry): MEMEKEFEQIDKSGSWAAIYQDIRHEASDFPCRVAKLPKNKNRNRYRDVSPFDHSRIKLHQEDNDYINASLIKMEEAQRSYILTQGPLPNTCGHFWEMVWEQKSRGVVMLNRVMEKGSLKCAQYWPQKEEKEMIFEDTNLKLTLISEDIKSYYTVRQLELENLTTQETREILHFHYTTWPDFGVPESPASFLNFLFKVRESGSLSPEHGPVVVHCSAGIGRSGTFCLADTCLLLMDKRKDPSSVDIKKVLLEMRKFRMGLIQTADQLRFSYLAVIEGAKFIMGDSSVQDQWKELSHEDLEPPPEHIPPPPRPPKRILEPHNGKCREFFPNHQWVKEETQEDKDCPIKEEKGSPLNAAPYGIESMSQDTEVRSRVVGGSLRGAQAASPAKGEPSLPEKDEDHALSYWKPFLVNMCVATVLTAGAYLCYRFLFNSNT

MCF7 = assay: Cytotoxicity against human MCF7 cells assessed as reduction in cell viability after 24 hrs by MTS assay; type: functional, cell-based; settings: MCF7, 24 h; method in brief: as §3
HepG2 = assay: Cytotoxicity against human HepG2 cells assessed as reduction in cell viability after 24 hrs by MTS assay; type: functional, cell-based; settings: HepG2, 24 h; method in brief: as §3
Influenza A virus [7] = assay: Antiviral activity against Influenza A virus A/WSN/33(H1N1) infected in MDCK cells at 100 uM preincubated with virus for 15 mins followed by cells addition measured at 36 hrs post infection; type: functional, A/WSN/1933(H1N1)
Method in brief: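 MDCK canine kidney cells grown in DMEM and infected with influenza A/WSN/33 (H1N1). Compounds screened at 100 μM. Oseltamivir phosphate served as the positive control.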

[8] = biological target: T3, Tyrosinase (Homo sapiens) (UniProt P14679); assay: Inhibition of tyrosinase (unknown origin) using L-tyrosine as substrate assessed as oxidation of L-tyrosine at 20 uM after 15 mins
T3 sequence (whole entry): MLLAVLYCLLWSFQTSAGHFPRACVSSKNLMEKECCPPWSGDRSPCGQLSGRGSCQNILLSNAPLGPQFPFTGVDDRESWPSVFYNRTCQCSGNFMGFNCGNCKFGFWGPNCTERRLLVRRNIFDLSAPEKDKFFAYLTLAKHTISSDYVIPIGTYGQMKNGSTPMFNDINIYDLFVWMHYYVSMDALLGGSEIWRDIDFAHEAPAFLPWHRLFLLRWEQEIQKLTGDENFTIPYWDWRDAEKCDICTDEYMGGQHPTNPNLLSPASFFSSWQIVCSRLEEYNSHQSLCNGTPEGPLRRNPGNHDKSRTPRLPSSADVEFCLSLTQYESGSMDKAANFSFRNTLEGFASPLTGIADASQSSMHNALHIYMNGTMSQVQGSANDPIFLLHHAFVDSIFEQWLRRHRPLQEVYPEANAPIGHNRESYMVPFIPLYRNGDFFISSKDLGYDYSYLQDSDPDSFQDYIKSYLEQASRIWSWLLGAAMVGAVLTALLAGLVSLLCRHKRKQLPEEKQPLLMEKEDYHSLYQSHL
Method in brief: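 Tyrosinase at 333 U/mL (stock) in 45 mM sodium phosphate, pH 6.6, with 2 mM L-tyrosine (stock). Incubated 37 °C for 15 min; oxidation read at 492 nm. Screened at 20 μM; dose-response for IC50. Glyasperin C positive control.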

Influenza A virus [9] = assay: Antiviral activity against Influenza A virus A/WSN/33(H1N1) infected in dog MDCK cells preincubated with virus for 15 mins followed by cells addition measured at 36 hrs post infection; type: functional, organism-based; settings: A/WSN/1933(H1N1)

COc1c2c(cc3oc(=O)c4c5ccc(O)cc5oc4c13)OC(C)(C)CC2
fold change (FC) [1]: 3.32

C[C@@H]1O[C@@H](c2c(O)c([C@@H]3O[C@H](COC(=O)CC(C)(O)CC(=O)O)[C@@H](O)[C@H](O)[C@H]3O)c3oc(-c4ccc(O)cc4)cc(=O)c3c2O)[C@H](O)[C@H](O)[C@H]1O (some centres not stated)
fold change (FC) [1]: 1.5

CC(C)C[C@@H](C=O)NC(=O)[C@H](CC(C)C)NC(=O)[C@H](CC(C)C)NC(=O)OCc1ccccc1 [MG-132] (Cbz-Leu-Leu-Leu-aldehyde)
inhibition (SW480 [2]): 23%
inhibition (SW480 [3]): Dose-dependent effect
IC50 [4]: 29.5 µM

COc1c(-c2ccc(O)cc2)oc2cc(O)c(CC=C(C)C)c(O)c2c1=O
IC50 (A549): 23.1 µM
IC50 (SW480 [5]): 16.1 µM
inhibition [6]: 52%
IC50 (MCF7): 7.3 µM
IC50 (HepG2): 10.8 µM

COc1c(CC=C(C)C)c(O)cc2oc(=O)c3c4ccc(O)cc4oc3c12
fold change (FC) [1]: 0.88

CC(C)=CCc1c(O)c(CC=C(C)C)c2occ(-c3ccc(O)cc3)c(=O)c2c1O
Activity (Influenza A virus [7]): >30%
inhibition [6]: > 95%

CC(C)=CCc1cc(-c2oc3cc(O)cc(O)c3c(=O)c2O)cc(O)c1O
inhibition [6]: Active

COc1cc2c(c(OC)c1CC=C(C)C)C=C(c1ccc(O)cc1O)CO2
inhibition [8]: inactive

CC(C)=CCc1cc(-c2oc3cc(O)cc(O)c3c(=O)c2O)ccc1O
inhibition [6]: 98%

COc1cc2oc(=O)c(-c3ccc(O)cc3O)cc2c(OC)c1CC=C(C)C
fold change (FC) [1]: 0.88

COc1cc(O)cc2c1[C@@H]1Oc3c(ccc4c3C=CC(C)(C)O4)[C@@H]1CO2
inhibition (SW480 [2]): > 30%
inhibition (SW480 [3]): Dose-dependent effect
IC50 [4]: 25.8 µM

CC1(C)C=Cc2c(ccc3c2OC[C@@H](c2ccc(O)cc2O)C3)O1 [GLABRIDIN]
inhibition (SW480 [2]): > 30%
inhibition (SW480 [3]): Dose-dependent effect
IC50 [4]: 21.4 µM

CC1(C)[C@@H](O)CC[C@]2(C)[C@H]3C(=O)C=C4[C@H]5C[C@@](C)(C(=O)O)CC[C@]5(C)CC[C@@]4(C)[C@]3(C)CC[C@@H]12
Activity (Influenza A virus [7]): 58%
inhibition [6]: 81%

COc1c2c(cc3oc(=O)c(-c4ccc(O)cc4O)cc13)OC(C)(C)CC2
fold change (FC) [1]: 3.49

C=CC(C)(C)c1c(O)cc(OC)c2cc(-c3ccc(O)cc3O)c(=O)oc12
fold change (FC) [1]: 0.88

COc1cc2c(c3oc(=O)c4c5ccc(O)cc5oc4c13)C(C)(C)C(C)O2 (configuration not stated)
fold change (FC) [1]: 0.88

C[C@H]1O[C@H](O[C@H]2CC(C)(C)C[C@@H]3C4=CC(=O)[C@H]5[C@]6(C)CC[C@@H](O[C@@H]7O[C@H](C(=O)O)[C@@H](O)[C@H](O)[C@H]7O[C@@H]7O[C@H](C(=O)O)[C@@H](O)[C@H](O)[C@H]7O)C(C)(C)[C@H]6CC[C@]5(C)[C@@]4(C)CC[C@]23C)[C@@H](O)[C@@H](O)[C@@H]1O
Activity (Influenza A virus [7]): 47%
IC50 (Influenza A virus [9]): 39.6 µM
fold change (FC) [1]: 1.53

CC(C)=CCc1c(O)ccc(-c2coc3c(CC=C(C)C)c(O)cc(O)c3c2=O)c1O
Activity (Influenza A virus [7]): >30%
inhibition [6]: > 95%

CCc1c2c(nc3ccc(OC(=O)N4CCC(N5CCCCC5)CC4)cc13)-c1cc3c(c(=O)n1C2)COC(=O)[C@]3(O)CC [IRINOTECAN]
IC50 (A549): 0.8 µM
IC50 (SW480 [5]): 1.4 µM
IC50 (MCF7): 0.5 µM
IC50 (HepG2): 0.9 µM

COc1cc(/C=C/C(=O)c2ccc(O)cc2O)ccc1O
inhibition [8]: Active

COc1cc2c(c3oc(-c4ccc(O)cc4O)cc13)C(C)(C)C(C)O2 (configuration not stated)
inhibition [6]: > 90%

COc1cc2c(c3oc(=O)c(-c4ccc(O)cc4O)cc13)C(C)(C)C(CO)O2 (configuration not stated)
fold change (FC) [1]: 0.88

O=C(/C=C/c1ccc(O)cc1)c1ccc(O)cc1O
inhibition [8]: Active
fold change (FC) [1]: 5.88

CC(C)=CCc1c(O)cc2oc(-c3ccc(O)cc3)c(O)c(=O)c2c1O
inhibition [6]: 51%

COc1cc2c(c3oc(=O)c(-c4ccc(O)cc4O)cc13)C(C)(C)C(C)O2 (configuration not stated)
fold change (FC) [1]: 0.88

CC(C)=CCc1c(O)cc2occ(-c3ccc(O)c(O)c3)c(=O)c2c1O
IC50 (A549): 20.3 µM
IC50 (SW480 [5]): 12 µM
IC50 (MCF7): 7 µM
IC50 (HepG2): 6 µM

CC(=O)O[C@H]1C[C@@](C)(C(=O)O)C[C@H]2C3=CC(=O)[C@H]4[C@]5(C)CC[C@@H](O[C@@H]6O[C@H](C(=O)O)[C@@H](O)[C@H](O)[C@H]6O[C@@H]6O[C@H](CO)[C@H](O)[C@H](O)[C@H]6O)C(C)(C)[C@H]5CC[C@]4(C)[C@@]3(C)CC[C@]12C
Activity (Influenza A virus [7]): 47%
IC50 (Influenza A virus [9]): 39.6 µM

O=C1C[C@@H](c2ccc(O)cc2)Oc2cc(O)ccc21
inhibition [6]: inactive

CC(C)=CCc1cc2c(=O)cc(-c3ccc(O)cc3)oc2cc1O
inhibition [6]: Active

C[C@@]1(C(=O)O)CC[C@@]2(C)CC[C@@]3(C)C(=CC(=O)[C@H]4[C@]5(C)CC[C@@H](O[C@H]6O[C@@H](C(=O)O)[C@H](O)[C@@H](O)[C@@H]6O[C@H]6O[C@@H](C(=O)O)[C@@H](O)[C@@H](O)[C@@H]6O)[C@@](C)(CO)[C@H]5CC[C@@]43C)[C@@H]2C1
Activity (Influenza A virus [7]): 47%
IC50 (Influenza A virus [9]): 39.6 µM

CC1(C)[C@H]2CC[C@@]3(C)[C@@H](C(=O)C=C4[C@@H]5C[C@]6(C)C[C@@H](COC6=O)[C@@]5(C)CC[C@@]43C)[C@]2(C)CC[C@H]1O[C@H]1O[C@@H](C(=O)O)[C@H](O)[C@@H](O)[C@@H]1O[C@@H]1O[C@H](C(=O)O)[C@H](O)[C@H](O)[C@H]1O
Activity (Influenza A virus [7]): 47%
IC50 (Influenza A virus [9]): 39.6 µM

COc1c(CC=C(C)C)c(O)cc2oc(=O)c(-c3ccc(O)cc3O)cc12
fold change (FC) [1]: 1.72
